# Measured values published in the EternaBench riboswitch data.
# Tested on: MS2 coat protein
# Assay: apparent Kd, MS2 coat protein; higher = weaker binding; RNA-MaP array; FMN 200 µM where present
# In short: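 In 100 mM Tris-HCl pH 7.5, 80 mM KCl, 4 mM MgCl2, BSA, DTT, yeast tRNA and Tween-20, SNAP-549-labelled MS2 coat protein was titrated from 0.7 or 1.5 nM, doubling to 3 µM, over designs transcribed by stalled E. coli RNA polymerase on Illumina sequencing-chip clusters. This was done first without ligand, then with ligand held constant. After green signal was normalised to red-channel RNA signal and control-cluster median Fmax, the apparent Kd was taken as the median of filtered per-cluster binding-curve fits.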
# [1] = designed as: OFF switch for flavin mononucleotide, no ligand
# [2] = ligand present: flavin mononucleotide, designed as: OFF switch for flavin mononucleotide
# [3] = designed as: ON switch for flavin mononucleotide, no ligand
# [4] = ligand present: flavin mononucleotide, designed as: ON switch for flavin mononucleotide
Sequence,apparent Kd [1] [nM],apparent Kd [2] [nM],apparent Kd [3] [nM],apparent Kd [4] [nM]
AUGAGGUCAGGAUAUGCAUGGCGGGACUUGCGUCGUGGCGUGCAGAAGGGACAUGAGGAUCACCCAUGUGGACC,36.4,39.5,–,–
AGUAAGAUGCAGAAGGUGUCAGCGAGAGCUGCGACAUGAGGAUCACCCAUGUACACGUGAGUGUACAAGGAUAUGCAUCUUACA,–,–,1090,431
AGUCAUACAGGAUAUACAUGAGGAUCACCCAUGUAAAUCCUAAAAAGAAAAUCCUCAUGUAGAAGGGUAUGACA,13.6,9.24,–,–
AACAGACGUGCUCUGAGUCCACAUGAGGAUCACCCAUGUGAGAGAAGGACCCUCGAGAGAGUUGGGUAGGAUAUCUCCGAUGGG,27,80.5,–,–
CCUGAGUCAGGAUAUUGUACCGGCCUGAAGCCAGACCGACCCAAGAAGGGACAUGAGGAUCACCCAUGUGAAAA,23.1,24.7,–,–
UGGAUCAUCGGAGGAUAUCAUGUAAAUACAUGAGGAUCACCCAUGUCGUACGAGAGUACGGAGAUUGAGAAGGCCGAUGAUCCU,–,–,24.6,15.4
GUCGGAAACGACAAGUAGCAAUCGGAGGAUAUUCAUGAAAACAUGAGGAUCACCCAUGUAAAUUGGGAGAAGGCCGAUUGCUAC,–,–,91.6,8.48
CUCUCGCGAGGAUAUGAUUUAAGUAACAUGAGGAUCACCCAUGUUUUUCCGUUGUUAUGUUCAGAAGGCGCGUGAU,44.2,84.3,–,–
CGCUACUGCCAGAAGGACAUGAGGAUCACCCAUGUAGGAUAUGGGUGUCGAGGACCAGUGUAGAGAAACUACGCUACAGUAGCG,–,–,958,57.6
GUUUCUAUAUGUUUUAUUUAACAGUCAGAAGGUGAUAAUACGACAUGAGGAUCACCCAUGUAAUUCAAGGAUAUGAUAUUAAUC,–,–,62.7,27.7
GCUUUAUAGAUCCAUUUUAACAACAUGAGGAUCACCCAUGUGCAGGAUAUCGUUUGUUUUAUAUUCGAGAAGGGCAAAUUCAGC,32.5,77.6,–,–
GUAGCUAUCGGAGGAUAUUCAUACCGGAAACGGACAUGAGGAUCACCCAUGUAGCGAAAGCCUUGGGAGAAGGCCGAUAGCUAC,–,–,919,103
CAUUUACAGGGAGGAUAUACAUGAGGAUCACCCAUGUCAUCAUACGAUCUUUCUUUUGUAUGAGUGUAGAAGGCCCAACUACCA,13.6,14.6,–,–
UGGUACAUCGGAGGAUAUCAUGUAGACACAUGAGGAUCACCCAUGUCGAUGGAGACAUCGGAGAUUGAGAAGGCCGAUGUACCU,–,–,503,23.3
UGAUCGAGAGAUCUUAGAUUCUGGUAGGAUAUACAUAAAAUGCGCUUUACAUGAGGAUCACCCAUGUAGAAGGACUAGAGUCUA,7.54,9.8,–,–
GUAGCAUACCGAGGAUAUUCAUAUAGGAAACUAACAUGAGGAUCACCCAUGUGGCGAAAGCCUUGGGAGAAGGCGGAAUGCUAC,–,–,408,29.2
CGGACAAUGCCCGAGACAUGAGGAUCACCCAUGUUAGCAGCACAGGAUAUCAUGUUUUGUAAAGGUGAGAAGGGUGAUUGCAUC,–,–,102,68.2
GGCGUGUUAGGAUAUCGCGGCGGCGGCGUUUGUUGUUGUUGUGAGAAGGAACAUGAGGAUCACCCAUGUGCGCC,18.4,27.4,–,–
UCCCGGUAAGAAGGAUAUACAUGAGGAUCACCCAUGUAUUAAACAUAUACUGGCCGUGGCCUUGUGUAGAAGGUCUGUCGGUCA,6.75,5.97,–,–
CACGUACAUGAGGAUCACCCAUGUUAGGAUAUGUUUACCGGAAGGCAUUCUUGGGUAAACAGAAGGGACGAAAC,22.5,31.8,–,–
GAAAUGAUGAUAGGAUAUCCACAGACAUGAGGAUCACCCAUGUUUAUGGGACGAAUCCUUGUGCAGGAGAAGGAUCGUCACUAU,64.7,39.5,–,–
UAAAAGCGAGGAUAUACAUGAGGAUCACCCAUGUGAGGCGAAACGCCUCGGGCCAUCAGUAGAAGGUGCAAAAC,109,84.8,–,–
GCUGCAUAGGCAGGAUAUGCAAGAAUUGAAAUAAAAUAUAAUAAAUGAACAUGAGGAUCACCCAUGUAGAAGGGCCUGUGCAGU,20.8,21.4,–,–
AAAAAAAAAAGUGAGGAUAUGGGAAAAUUAACAUGAGGAUCACCCAUGUGAUAAAAAAAAAAAAACCAGAAGGUACAAAAAAAAAA,–,–,69.5,26.4
GUAGUGUAGUGAGGAUAUACGAGAUCGAUAGAUCGGCGAUCCAUUAAUACAUGAGGAUCACCCAUGUAGAAGGCACUUCACUAC,6.01,70.7,–,–
AACUAAGUAUUAAUGGUGUCUGACAGAAGGCAAUAGGUUGUGACCGACAUGAGGAUCACCCAUGUUGAGGAUAUGUCUAGCUAC,44.7,308,–,–
ACAUGAGGAUCACCCAUGUAAAGCGAGGAUAUUUCACUGCACAUGAGGUUCGCCCAUGUUCUGCGGAAGAAGGUGCAAAUAAUU,–,–,–,28.1
UAUAUGUCAGGAUAUUAGUUGUGUUAGAAUUUAUCUUCUGCUGAGAAGGGACAUGAGGAUCACCCAUGUUCCUC,14.5,16,–,–

Sequence,apparent Kd [1] [nM],apparent Kd [2] [nM],apparent Kd [3] [nM],apparent Kd [4] [nM]
UGUUGUAUUACAGGAUAUCUAUGAUUUUUAUUAAGAGAAGGGUAUUCACAUGAGGAUCACCCAUGUAUAUACGAGGAAGUUGUG,–,–,35.2,36
GCGCUUAUACAGAAGGCCAUAUACAUGAGGAUCACCCAUGUUACAUGGUGGAGGAUAUGUUAUUAAUUACAGGUAGAUGAGCGC,–,–,4.61,4.42
UCCAACAUGAGGAUCACCCAUGUACAGGAUAUUAGAUCAGCUCAGCGCGUCCGUCAAGAUAUUUCUAAGAAGGGUACUGGGUAC,20.2,33.1,–,–
GUCAGCUCGUGAGGAUAUACAUGAUAGAUCGAUUAAUUAAUUAAUUUAACAUGAGGAUCACCCAUGUAGAAGGCACGAGCUGAC,51.7,46.7,–,–
CGCUUCUUAGUCAGGAUAUUGUCUGCACAGGGUAGUAAGAAGGGACAUGAGGAUCACCCAUGUAUAACGGUACC,51.8,49.1,–,–
GUAAAGUGAGGAUAUGGUAAAGUAAGUAUUUAGUAAGUAAUCCAGAAGGCACAUGAGGAUCACCCAUGUAAAUG,29.3,35.8,–,–
UUACUACAUGAGGAUCACCCAUGUCAGGAUAUUGUCUAUACCGUGGAAGCUGUGUCGAUAAGAAGGGACUGUAU,20.5,34.8,–,–
UAUCGAGUAGCAGGAUAUUAUGUGGCUAAUUCCGAGUCUGAUGCUUCACAUGAGGAUCACCCAUGUAAGAAGGGCUAACUCGGG,26.2,63.7,–,–
CCGGAAACGGGUAGCUGACAUGAGGAUCACCCAUGUGAAACACAGGAUAUGGAUCCUAAUUGGAUCCAGAAGGGUGUCAGCUAC,–,–,247,37.2
UUAUGCUUUGAGAAGGUACAAACUACAUAUUGCGCACAUGAGGAUCACCCAUGUUGGUGAAUAAGUAAGGAUAUUAGACUGUGC,133,102,–,–
GAUCCUUCUGUUAGGAUAUGCUUUGGGCUUCCGCAGCAGAAGGAACAUGAGGAUCACCCAUGUCAAAUAACAUC,21.4,22.8,–,–
AAAACUGGAGGAUAUACAUGAGGAUCACCCAUGUGUGGGUAGGCUGUGUCGGCGUCAGGUAGAAGGCCACAAAA,92.3,136,–,–
GUGAACAUGAGGAUCACCCAUGUAGCUCACUGCCAGUGGCUACAGGAUAUAGCACCUCGAGGGUGCUAGAAGGGUGGCCUAGAA,–,–,62.9,16.8
GAACGUGACAUGAGGAUCACCCAUGUUGCCUGAGCCAGGUCGUAGGAUAUCCUGUUGAUUAAUUUGGAGAAGGGCGACUGGGAG,–,–,46.5,18.3
AUCAUGCUCAAGAAGGACAUGAGGAUCACCCAUGUAGGAUAUUGGGCGGUCACCUCUAGCUUGUGUGUAUCUGAAUACUCCAGG,–,–,21.1,7.17
UUUUAACAUGAGGAUCACCCAUGUGAGGAUAUCGAAAUUUAUAUUAAUAUUUAUAAAUCGAGAAGGCACAUUUU,135,124,–,–
UGCUGGGAGUCAGGAUAUACGUGGUAUGCUGAGCACAUGAGGAUCACCCAUGUAGAAGGGAUUCCGCGGUGAGAUUCCGAAACA,6.03,6.62,–,–
AGAAAACAUGAGGAUCACCCAUGUGAGGAUAUCGAUGUCCAAAAAAAAGUGCGGGACUCGAGAAGGCACUUGGA,28.6,37.6,–,–
GUUUCACAUGAGGAUCACCCAUGUGAGGAUAUGGAUUUGUUAACCGUAGUUAAUAGAUCCAGAAGGCGCGUGAU,62.4,68.2,–,–
UGAUCUAUGUAGAAGGCCCAUAUCUAUAUUUAGGGAGGAUAUACAUGAGGAUCACCCAUGUAUAGAGCGAGUGGACUCGUCACC,18.1,47.3,–,–
AGGUACGGUCGAUCAUAUCAAGGUAGAAGGCGACUGGGAAUGUGAGACAUGAGGAUCACCCAUGUCGAGGAUAUACCUGAAAGU,88.9,50.1,–,–
GAGAGAGGGUGAGGAUAUUUAGUGAUAAUGAUAAGAGAAGGCACAGACAUGAGGAUCACCCAUGUGGGAAUAAUCCAGAGAGAG,–,–,298,290
AAACAUGAGGAUCACCCAUGUAAACGAGAAGGGCGAGAGAGUAGAGGAUAGGAGAAAGAUGAGUCGCAGGAUAUCGACCUCAUA,–,–,16,17
GCGAUUUUGUAAGGAUAUACACCAGUUUUAAGUGUAGAAGGUACUUACAUGAGGAUCACCCAUGUAUAAAUGUAUAAUAGUCGC,–,–,6.92,6.87
CCGAAUAUGCAGGAUAUCUUAUCGGAAACGAUAAGAGAAGGGUAAACAUGAGGAUCACCCAUGUUCCUUAACGG,20.3,21,–,–
GUUAUUGACAAGAAGGCAAACAUGAGGAUCACCCAUGUUCUACAUGUAUAUUGAGGAUAUUGCCAAUACAUGAGGAUCACCCAG,45,53.3,–,–
CGGUUGUCAGGAUAUACGAACAUGUCGCCAGAUGUCAUGGUACAUGAGGAUCACCCAUGUAGAAGGGAGGAGGU,135,80,–,–
